Hits are enriched below; roughly 1.9% of the tested compounds scored in any of these assays.
IMP-1 inh = blocks Pseudomonas aeruginosa IMP-1 metallo-beta-lactamase; purified IMP-1, nitrocefin hydrolysis, epi-absorbance fluorescence; inhibition, % at 5.6 µM; actives 0.45% (n = 290,000); AID 1556;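 active = inhibition above the mean plus 3 SD of all compounds in the same screening run, cut at about 4.5% in these data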;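 note: 0% = IMP-1 with DMSO and 100% = DMSO wells lacking enzyme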
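Material – recombinant IMP-1 enzyme, purified · Amount – IMP-1 0.2 nM before substrate addition · Medium – HEPES buffer pH 7.1 with ZnSO4 and Brij 35 · Timing – 25 °C, 15 min preincubation, 25 min reaction · Measured by – plate fluorescence quenching by hydrolysis product, ex 480/em 530 nm · Read-out – percent enzyme inhibition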
HCV NS3 hel inh = blocks Hepatitis C virus NS3 helicase unwinding | actives 0.56% (n = 290,000) | AID 1800 | NS3 helicase DNA unwinding, Cy5 molecular beacon fluorescence | inhibition, % at 10.9 µM;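 active = inhibition above the mean of all tested compounds plus 3 SD, set per campaign, cut at about 35% in these data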;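 note: 0% = DMSO wells and 100% = thioflavine S control wells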
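Assay system: hepatitis C virus NS3 helicase domain fragment enzyme. Also added: annealed dual-labelled DNA beacon duplex, ATP-started. Timing: 1 h reaction at 25 °C, ATP-initiated. Technique: Cy5 fluorescence at 0 and 60 min, beacon hairpin quenching. Evaluation: % inhibition of unwinding. Replication: one well per compound.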
FID counter = displaces DNA intercalator in HCV helicase counter-screen. DNA fluorescent intercalator displacement, fluorescence. actives 0.17% (n = 290,000). inhibition, % at 7.9 µM; in the data active = inhibition above about 37%;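 note: 0% = vehicle and 100% = reference compound; higher means more ethidium bromide displaced from hairpin DNA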
VIM-2 inh = blocks Pseudomonas aeruginosa VIM-2 metallo-beta-lactamase. actives 0.89% (n = 290,000). inhibition, % at 5.6 µM. purified VIM-2, nitrocefin hydrolysis, epi-absorbance fluorescence;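 active = inhibition above the mean of all tested compounds plus 3 SD, cutoff set per screening run, cut at about 7.5% in these data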;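 note: red hydrolysis product quenches plate fluorescence so inhibitors raise well fluorescence; 0% = enzyme with DMSO and 100% = DMSO without enzyme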
Starred values were filed as active, the others as inactive.

SMILES	IMP-1 inh	HCV NS3 hel inh	FID counter	VIM-2 inh
CCCCOc1ccc(-c2ncc(N)cn2)cc1	-3	-1	-6	-2
Cc1cc(C)c(NC(=O)c2cccs2)c(C)c1NC(=O)c1cccs1	-5	-5	-7	-4
CN1CCN(c2nc(-c3ccccc3)c3cc(Cl)ccc3n2)CC1	-4	-54	14	4
CCOc1ccccc1N1C(=O)CC(Sc2n[nH]c(-c3ccccc3)n2)C1=O (configuration not stated)	-5	4	-14	-7
CN(/N=C/c1ccncc1)C1=NS(=O)(=O)c2ccccc21	-3	-4	0	9.9*
Cc1ccc(C(=O)N/N=C\c2ccc(Br)o2)o1	-2	-1	-1	-1
CCOC(=O)c1c(NC(=O)CN2CCC(C)CC2)sc(C)c1C	-1	-4	0	-1
O=C(NCCCN1CCN(c2cccc(Cl)c2)CC1)C1CCC(=O)N1Cc1ccccc1Cl (configuration not stated)	6.5*	-44	5	1
CCOc1cccc2sc(N(CCCN(C)C)C(=O)c3ccc(S(=O)(=O)N(C)Cc4ccccc4)cc3)nc12	-1	-39	39*	-2
Cc1cc(NC(=O)CN2CCN(Cc3ccccc3)CC2)nc2c1c(=O)oc1ccccc12	0	-2	7	8.3*
CN(c1nc2ccccc2[nH]c1=O)C1CCCCC1	-3	18	-15	-2
Cc1cc(N/N=C/c2ccc(O)cc2)c2cccc(C)c2n1	-1	-47	25	12*
COc1cc(NC(=O)Cn2c(-c3cncs3)nc3ccccc32)cc(OC)c1OC	-3	5	-20	8.6*
S=c1[nH]nc(-c2ccc3c(c2)OCO3)n1-c1ccccc1	-4	5	-5	11*
CC1=C(C(=O)O)N2C(=O)C(NC(=O)c3ccn(C)n3)C2SC1 (configuration not stated)	-1	9	1	-1
O=C(Cc1ccccc1F)OCN1C(=O)c2ccccc2C1=O	0	22	-26	-3
O=c1[nH]cc(N=Cc2cc(Cl)cc(Cl)c2O)c(=O)[nH]1	12*	13	2	0
Cc1cc2ncn(S(=O)(=O)N3CCOCC3)c2cc1C	4.5*	10	-8	0
COc1ccc(CCC(=O)Nc2nc(C)c(C(=O)N(C)C)s2)cc1	11*	31	-32	-4
CC(C)(C)n1nc2c(c1NC(=O)c1ccc(Cl)c([N+](=O)[O-])c1)CS(=O)(=O)C2	-1	3	-1	-3
CCOC(=O)N1CCN(c2cc(NCCC(=O)O)c3c4c(onc24)-c2ccccc2C3=O)CC1	-1	36*	-23	2
Cc1nc2ccccn2c1-c1ccnn1S(=O)(=O)c1ccc(F)cc1	-2	-5	-18	0
O=C(NCCCn1ccnc1)c1cc(-c2ccc(Cl)cc2)nc2ccccc12	-3	-67	14	-1
CCOC(=O)C1CCN(C(=O)NS(=O)(=O)c2ccc(C)cc2)CC1	9.6*	0	-1	0
COc1ccc2[nH]c3c(=O)n(CCCC(=O)NC4CCC(C)CC4)c(=S)[nH]c3c2c1 (configuration not stated)	-1	9	-15	-5
SMILES	IMP-1 inh	HCV NS3 hel inh	FID counter	VIM-2 inh
C=CCc1c(C)nc(SC)nc1Nc1ccc(C(C)=O)cc1	-4	-7	-9	8.1*
CC1CN(S(=O)(=O)c2ccc(F)cc2)C(C)N1C(=O)N1CCOCC1 (configuration not stated)	-1	-4	-5	-2
CC(C)C[C@H](NC(=O)N1CCn2c1nc1ccccc12)C(=O)N[C@@H](Cc1ccccc1)C(=O)O	-3	7	-25	-4
CCNCCNC(=O)c1c(O)c2cccc3c2n(c1=O)CCC3	-2	11	12	8.5*
C=C1c2cc(C)ccc2NC(=O)N1c1ccc(C)cc1	-1	2	-4	-3
CN1CCN(NC(=O)c2cccc(C(F)(F)F)c2)CC1	-3	-11	-3	-1
Cc1cccc2c1c1ccc3c(c1n2C)C(=O)C=CC3=O	5.2*	26	-14	2
Cc1ccc(CSc2ncnc3c2cnn3Cc2ccccc2)cc1	6.7*	17	-2	0
CCOCCCn1c(=N)c(S(=O)(=O)c2ccccc2)cc2c(=O)n3cc(C)ccc3nc21	-3	15	-3	11*
CCC(c1nnc(SCC(=O)Nc2cc(Cl)ccc2C#N)n1C1CCCCC1)N(C)C (configuration not stated)	-2	-16	2	5
N#C/C(=C\c1ccc(OCc2ccc(Br)cc2)cc1)C(=O)Nc1cccc(C(=O)O)c1	6.3*	-12	-14	-5
COC(=O)c1c(NC(=O)CC2Nc3cc(C)c(C)cc3NC2=O)sc(C)c1C (configuration not stated)	4.6*	0	-16	-1
Cc1cccc(/C=C2\Sc3ccc(C(=O)NCC4CCCO4)cc3N(C)C2=O)c1 (configuration not stated)	-4	-1	-41	-1
Cc1ccc(-n2nc3c(=O)n(CC(=O)NCCc4ccc(Cl)cc4)nc(C)c3c2C)cc1	18*	0	-41	-2
Cc1ccc2nc3c(cc(C(=O)NCCN4CCOCC4)c(=N)n3CCCN3CCOCC3)c(=O)n2c1	-4	20	79*	8.9*
C#CCn1c(CCNC(=O)c2ccco2)nc2ccccc21	-2	9	-13	1
CCCn1c(=N)c(S(=O)(=O)c2ccc(F)cc2)cc2c(=O)n3ccccc3nc21	-4	9	2	8.9*
Cc1cccc(-c2cc3nc(C)cc(C)n3n2)c1	-3	-1	-2	-3
COc1ccc(-c2ccc(CCC(=O)O)n2CC(C)C)cc1	7.1*	23	-27	2
CC1=Nc2cccc3cccc(c23)N1C	-11	-5	9	4
Cc1ccc2nc3c(cc(C(N)=S)c(=N)n3CCCOC(C)C)c(=O)n2c1	3	25	2	7.9*
COc1cccc(NC(=O)c2ccc(NCCCN3CC(C)CC(C)C3)c([N+](=O)[O-])c2)c1 (configuration not stated)	0	-88	51*	-1
O=C(N/N=C/c1cccc(F)c1)c1cc(-c2ccco2)nc2ccccc12	-3	40*	-6	-1
CN(C)CCCN1C(=O)c2cccc3cccc(c23)C1=O	-4	9	18	7.8*
O=C(O)CN1C(=O)c2cccc(Oc3ccc(Cl)cc3)c2C1=O	12*	1	-14	0
CCCc1nc2oc3c(NCCCN(C)C)ncnc3c2c2c1CCCC2	-4	-50	25	12*
